Assay results reported in ChEMBL document CHEMBL1153005, “Synthesis and biological evaluation of curcumin-like diarylpentanoid analogues for anti-inflammatory, antioxidant and anti-tyrosinase activities” (Eur J Med Chem, 2009).

Assays:
[1] = tested on: Radical scavenging activity; experiment: Antioxidant activity assessed as DPPH free radical scavenging activity after 30 mins; format: functional
Procedure, shortened: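 Compound stocks were made in 100% DMSO and serially diluted from 7.81 to 500. DPPH (1 mg/ml in methanol) was added, and plates were shaken gently and kept in the dark for 30 min. Absorbance was read at 517 nm, and % scavenging was calculated versus the control. Results are the mean ± S.E.M. of three runs; IC₅₀ values were calculated.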

[2] = Antioxidant activity assessed as nitric oxide scavenging activity after 60 min by Griess assay; format: functional
Procedure, shortened: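 Sodium nitroprusside (10 mM) was incubated alone or with test compounds (7.81–500) for 60 min under light exposure. Nitrite in the mixture was measured by Griess assay, and % NO scavenging was calculated from OD versus the control. Results are the mean ± S.E.M. of three runs; IC₅₀ values were calculated.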

RAW264.7 [3] = experiment: Antiinflammatory activity in mouse RAW264.7 cells assessed as inhibition of IFN-gamma/LPS-stimulated nitric oxide production after 17 to 20 hrs by Griess assay; format: functional, cell-based
Procedure, shortened: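 RAW 264.7 cells were grown in DMEM with 10% FBS and 1% penicillin/streptomycin (5% CO₂, 37 °C). At 80–90% confluency they were scraped and seeded at 5 × 10⁴ cells/well. Nitrite was measured by Griess assay, and % NO inhibition was taken relative to the IFN-γ/LPS control. Results are the mean ± S.E.M. of three experiments; IC₅₀ values were computed from these.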

Tyrosinase = target: T1, Tyrosinase (Homo sapiens, UniProt P14679); experiment: Inhibition of tyrosinase
T1 sequence (P14679 whole entry): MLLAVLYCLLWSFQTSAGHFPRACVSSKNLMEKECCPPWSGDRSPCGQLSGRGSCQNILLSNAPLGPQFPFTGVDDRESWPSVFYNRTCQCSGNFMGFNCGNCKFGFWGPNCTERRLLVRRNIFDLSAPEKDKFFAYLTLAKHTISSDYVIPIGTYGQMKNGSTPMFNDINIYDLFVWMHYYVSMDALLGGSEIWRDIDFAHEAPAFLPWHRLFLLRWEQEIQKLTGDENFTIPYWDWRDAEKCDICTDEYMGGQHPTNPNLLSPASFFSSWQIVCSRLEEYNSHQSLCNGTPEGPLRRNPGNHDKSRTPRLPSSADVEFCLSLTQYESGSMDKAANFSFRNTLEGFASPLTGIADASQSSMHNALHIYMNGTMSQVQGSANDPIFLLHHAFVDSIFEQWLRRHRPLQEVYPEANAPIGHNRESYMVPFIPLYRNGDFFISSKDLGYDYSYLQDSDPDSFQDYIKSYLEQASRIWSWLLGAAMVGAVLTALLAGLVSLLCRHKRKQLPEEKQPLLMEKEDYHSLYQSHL

[4] = Cytotoxicity against HEMn cells; format: cell-based; details: human
RAW264.7 [5] = experiment: Cytotoxicity against IFN-gamma/LPS-stimulated mouse RAW264.7 cells assessed as cell viability at 50 uM after 17 to 20 hrs by MTT assay; format: cell-based; details: raw264.7, 50 µM
Procedure, shortened: (§1)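 RAW 264.7 cells were cultured and seeded as for the NO assay. In the MTT read-out, cells were incubated for 4 h at 37 °C under 5% CO₂. Formazan was dissolved in DMSO and absorbance read at 570 nm. Viability (%) = OD sample / OD control × 100. Results are the mean ± S.E.M. of three experiments.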

RAW264.7 [6] = experiment: Cytotoxicity against IFN-gamma/LPS-stimulated mouse RAW264.7 cells assessed as cell viability at 25 uM after 17 to 20 hrs by MTT assay; format: cell-based; details: raw264.7, 25 µM; procedure, shortened: as §1
[7] = Mus musculus, RAW264.7, read-out: IC50

Structure (SMILES)	IC50 ([1]; read-out: IC50) [µM]	IC50 ([2]; read-out: IC50) [µM]	IC50 (RAW264.7 [3]; raw264.7)	IC50 (Tyrosinase; read-out: IC50) [µM]	IC50 [1]	IC50 [2]	IC50 (RAW264.7 [3]; [7]) [µM]	IC50 (Tyrosinase)	further results
CC1(C)N([O])C(c2ccccc2)=[N+]([O-])C1(C)C	–	0.57	–	–	–	–	–	–	–
COc1ccc(OC)c(/C=C/C(=O)/C=C/c2cc(OC)ccc2OC)c1	–	–	–	–	Not Active	Not Active	13.6	Not Active	Activity (RAW264.7 [5]): Toxic
COC(=O)[C@@H](N)CCCNC(=N)N[N+](=O)[O-] [L-NAME]	–	–	–	–	–	–	27.1	–	–
O=c1c(O)c(-c2ccc(O)c(O)c2)oc2cc(O)cc(O)c12 [QUERCETIN]	41.8	–	–	–	–	Not Active	–	–	–

Further lines, with some results ahead:

IC50 ([1]; read-out: IC50) [µM]	IC50 ([2]; read-out: IC50) [µM]	IC50 (RAW264.7 [3]; raw264.7)	IC50 (Tyrosinase; read-out: IC50) [µM]	IC50 [1]	IC50 [2]	IC50 (RAW264.7 [3]; [7]) [µM]	IC50 (Tyrosinase)	Structure (SMILES)	further results
257	> 500	Not Active	> 250	–	–	–	–	COc1cc(/C=C/C(=O)/C=C/c2ccc(O)c(OC)c2)ccc1O	–
> 500	> 500	Not Active	79	–	–	–	–	O=C(/C=C/c1ccc(O)cc1)/C=C/c1ccc(O)cc1	Activity [4]: Toxic
–	–	–	> 250	Not Active	Not Active	33.1	–	COc1ccc(/C=C/C(=O)/C=C/c2ccc(OC)cc2F)c(F)c1	–
–	–	Not Active	> 250	Not Active	Not Active	–	–	O=C(/C=C/c1ccc(F)cc1)/C=C/c1ccc(F)cc1	–
> 500	> 500	–	–	–	–	10.2	Not Active	O=C(/C=C/c1ccccc1O)/C=C/c1ccccc1O	Activity (RAW264.7 [6]): Toxic; Activity (RAW264.7 [5]): Toxic
110	> 500	–	–	–	–	20.4	Not Active	COc1cc(/C=C/C(=O)CC(=O)/C=C/c2ccc(O)c(OC)c2)ccc1O [CURCUMIN]	–
